Screening results deposited in PubChem BioAssay by Broad Institute.
Shown are actives, neighbours in structure and some others; about 1.9% of the full set was active somewhere.
DENV2 CPE = inhibitors of DENV2 cytopathic effect, primary screen, cell-based, plate reader, single concentration; DENV2-infected cells, cytopathic effect rescue; CPE inhibition, % at 9.99 µM; 350,000 compounds, 1.7% hits; AID 651640, 2012; in the data active = CPE inhibition above about 20%, passing the limit was not always enough; inconclusive = no clear call, values can overlap the other calls; tested in BHK-21 cells;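 also: 0% = median of neutral control wells and 100% = median of positive control wells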
Cneo AK release = Cryptococcus neoformans cell lysis inducers, primary screen, AK release luminescence, single concentration; C. neoformans lysis, adenylate kinase release luminescence, 4 h; normalised: neutral wells 0, clomiphene wells 100; 360,000 compounds, 0.2% hits; AID 651654, 2012; lysis activity, % at 15 µM;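 active = mean lysis activity across replicates of at least 80%, whatever share of replicates individually reach that level; inactive = mean lysis activity below 80%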
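Material – log-phase Cryptococcus neoformans yeast cells · Input – 5 × 10^6 yeast cells/mL · Medium – fresh YPD growth medium · Doses – single compound concentration per well · Timing – static 4 h at 37 °C with compound, 1 h detection · Detection – adenylate kinase release luminescence · Read-out – signal increase indicating cell lysis · Control set – Clomiphene as positive lysis control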
PGC1a acetyl inh = inhibitors of PGC1a acetylation signal, primary screen, cell-based, U2OS, AlphaScreen, inhibitor mode | AID 651687, 2012 | 350,000 compounds, 0.17% hits | AlphaScreen anti-acetyl-lysine; with virally co-expressed GCN5 acetyltransferase | inhibition, % at 15.6 µM;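 active = every replicate shows inhibition of at least 40%; inconclusive = mean inhibition at least 40% but some replicate below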;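 also: 0% = neutral control wells and 100% = positive control wells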
Xi reactivation = activators of inactive X chromosome reactivation, primary screen, imaging, XiGFP fibroblasts, GFP high-content imaging, set 2. XiGFP mouse fibroblasts, % GFP-positive cells imaging, 3 d; cells co-treated with 5-aza-dC sensitizer; scaled so ellipticine positive control = 100%. activation, % at 7.58 µM. 360,000 compounds, 0.055% hits. AID 743238, 2013;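 active = mean normalized replicate activation at least 10% and every replicate at or above 10%; inconclusive = only one of the two criteria met; inactive = mean below 10% and not all replicates reach 10%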;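 also: 0% = median of on-plate neutral control wells and 100% = ellipticine 6 µM median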
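System: 68-5-11 XiGFP fibroblast line | Buffer or medium: DMEM containing 5-aza-dC | Compound: Single point | Times: Compounds 3 days, fix/stain 15 min at room temperature | Benchmarks: Positive control ellipticine, 6 µM final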
FN deposition inh = inhibitors of fibronectin matrix deposition, primary screen, AH1F cells, Alexa488-fibronectin fluorescence, plate reader. AH1F fibroblasts, overnight. inhibition, % at 12.6 µM. 350,000 compounds, 0.086% hits. AID 743247, 2014;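 active = mean inhibition across replicates of 30% or more, regardless of how many single replicates reach that level; inconclusive = mean under 30% yet at least half of replicates reach 30%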;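 also: positive control wells lacked labelled fibronectin entirely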
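Material – AH1F fibroblast monolayer, labelled fibronectin deposition · Reagent – labelled fibronectin 24 nM · Timing – 1 h adhesion, overnight exposure · Measured by – fluorescence at 485 nm excitation, 525 nm emission · Read-out – inhibition of fibronectin deposition signal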
F508del corr = F508del CFTR correction, initial screen, CFBE line, single point | CFBE cells, YFP halide quenching; stimulated with forskolin plus potentiator P3; % fluorescence drop versus neutral controls | activity (quench increase), % at 7.58 µM | 350,000 compounds, 0.36% hits | AID 720511, 2013;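 active = mean added fluorescence quench of at least 8% versus neutral control, with both replicates also reaching 8%; inconclusive = only one of the mean or replicate conditions met; inactive = mean below 8% and not both replicates reaching 8%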;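 also: cells transiently co-express mutant CFTR-F508del with the halide-sensitive YFP; corrector assay measuring rescue of mutant channel to the surface after 24 h compound exposure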
The depositor's hits bear a star; ? = inconclusive; nt = no result given; ! = a repeat was not active.

SMILES	DENV2 CPE	Cneo AK release	PGC1a acetyl inh	Xi reactivation	FN deposition inh	F508del corr
Cc1noc(C)c1NC(=O)Nc1ccc2c(c1)CC(=O)N([C@@H](C)CO)C[C@H](C)[C@H](CN(C)C)O2	21*	-8	-8	-1	nt	-1
O=C(Cc1cccnc1)N1CC(=O)N2[C@H](CO)[C@@H](c3ccc(C4=CCCC4)cc3)[C@@H]2C1	-3	nt	0	0	7	-2
C[C@H](CO)N1C[C@H](C)[C@H](CN(C)Cc2cncnc2)Oc2cc(C3=CCCCC3)ccc2S1(=O)=O	30*	54	0	0	nt	-1
CCCNC(=O)N1CC2(C1)[C@H](c1ccccc1)[C@@H](CO)N2CC1CCOCC1	24*	nt	-16	0	6	1
CO[C@H]1CN(C)C(=O)c2ccc(NS(=O)(=O)c3ccccc3F)cc2OC[C@@H](C)NC[C@H]1C	4	0	-6	0	-13	-2
O=C(NC1CCCCC1)N[C@H]1C=C[C@@H](CC(=O)N2CCOCC2)O[C@@H]1CO	108*	93*	6	0	nt	-2
COCC#Cc1ccc([C@@H]2[C@H]3CN(C(=O)COC)CCCCN3[C@H]2CO)cc1	-4	-2	0	0	nt	1
Cc1ccc(NC(=O)CCCSc2nc3ccccc3[nH]2)cc1	-4	nt	-1	0	-7	-3
CC(C)NC(=O)N(C)C[C@@H]1Oc2ncc(C#CC3CC3)cc2C(=O)N([C@H](C)CO)C[C@H]1C	nt	nt	2	0	-4	-1
COc1cc(C(=O)NCc2cccc(Cl)c2)ccc1OCC(=O)N1CCOCC1	115*	nt	nt	0	-3	-1
CCCC(=O)Nc1ccc2c(c1)C(=O)N(C)C[C@H](OC)[C@H](C)CN(C(C)=O)[C@H](C)CO2	10	-3	-3	0	-3	2
COC(=O)c1c(F)c(F)c(N2CCOCC2)c(F)c1F	nt	0	7	nt	nt	nt
O=C(Nc1cc(F)ccc1F)N1CCCCN2[C@H](C1)[C@H](c1ccc(-c3ccccc3)cc1)[C@@H]2CO	36*	-4	1	0	nt	-3
CCCN(C)C[C@@H]1OCCCC[C@@H](C)Oc2ccc(NC(=O)Nc3ccccc3)cc2C(=O)N([C@H](C)CO)C[C@@H]1C	6	3	1	1	0	0
O=C(N[C@H]1CCC(=O)N(CCSc2ccc(Br)cc2)CC1)OCc1ccccc1	-2	1	5	0	5	1
C=CCC[C@@H](Cc1ccc(F)cc1)C(=O)OC[C@@H](NC(=O)[C@@H](CC=C)CC(=O)N[C@H](CO)Cc1ccccc1)C(C)(C)C	25*	2	nt	1	2	-3
S=C1NCCN1CC1CCN(CCCC2CCCC2)CC1	72*	-1	9	nt	-7	3
C[C@H](CO)N1C[C@H](C)[C@@H](CN(C)C(=O)Nc2cccc3ccccc23)OCCCC[C@H](C)Oc2ccc(NC(=O)Nc3ccc(F)cc3)cc2C1=O	1	3	-7	0	5	-2
CCOC(=O)[C@H](CCc1ccccc1)N[C@@H](C)C(=O)N1[C@H](C(=O)O)C[C@@H]2CCC[C@@H]21	3	0	3	0	-5	12*
